core dimer inh = inhibitors of HCV core protein dimerization, primary screen, biochemical, TR-FRET, high-throughput | TR-FRET GST/Flag-core106 dimerization, 1536-well | inhibition, % at 5 µM | 300,000 compounds, 0.33% hits | AID 1899, 2009;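 active = inhibition above the mean of all tested compounds plus 3 SD, set per screening campaign, cut at about 45% in these data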
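Material: Tagged HCV core106 pair (GST and Flag) | Amount: GST-core106 13.5 nM, Flag-core106 17 nM | Medium: KF-containing HEPES buffer, pH 7.45, DTT, CHAPS, BSA | Reagent: Eu donor and XL665 acceptor anti-tag antibodies | Schedule: 4 h at 22.5 °C | Technique: Time-resolved FRET, ex 340 nm, em 617 and 671 nm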
Myeloid diff MLP = induction of myeloid progenitor differentiation, primary screen, cell-based, flow cytometry, MLPCN library. ER-HoxA9 myeloid progenitors, lysozyme-GFP differentiation. calls only at 10 µM. 360,000 compounds, 1% hits;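 active = normalized GFP-positive differentiation at or above the plate's own cutoff, the solvent-only control mean plus 3 SD; inconclusive = no clear call, values can overlap the other calls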;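 note: cells exposed to compound for four days before flow analysis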
Fh CTSL1 inh = Fasciola hepatica cathepsin L1 inhibitors, primary screen, counter-screen for PFM18AAP inhibitor project, biochemical, QFRET, fluorogenic peptide substrate. inhibition, % at 5.96 µM. 300,000 compounds, 0.49% hits. AID 1906, 2009. recombinant F. hepatica cathepsin L1, Z-Leu-Arg-MCA fluorescence;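 active = inhibition above the mean of all tested compounds plus 3 SD, set per screening campaign, cut at about 17% in these data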;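 note: 0% = plate median of test compound wells and 100% = 1 µM Z-Phe-Ala-diazomethylketone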
PP5 inh = PP5 phosphatase inhibitors, primary screen, biochemical, fluorescence | Serine/threonine-protein phosphatase 5 (Homo sapiens), P53041 | 320,000 compounds, 0.18% hits | purified PP5c, OMFP substrate fluorescence | inhibition, % at 6.7 µM;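 active = inhibition above the campaign's mean inhibition across all tested compounds plus 3 SD, cut at about 9.5% in these data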;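 note: 0% = DMSO only and 100% = 100 µM cantharidin control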
PP1 inh = PP1-alpha phosphatase inhibitors, primary screen, counter-screen for PP5 inhibitor project, biochemical, fluorescence, OMFP substrate, single point; purified PP1alpha; inhibition, % at 6.7 µM; 320,000 compounds, 0.9% hits; AID 2235, 2010;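 active = inhibition above the mean inhibition of all tested compounds plus 3 SD, computed separately for each screening campaign, cut at about 15% in these data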
Target sequence (P62136 whole entry, looked up): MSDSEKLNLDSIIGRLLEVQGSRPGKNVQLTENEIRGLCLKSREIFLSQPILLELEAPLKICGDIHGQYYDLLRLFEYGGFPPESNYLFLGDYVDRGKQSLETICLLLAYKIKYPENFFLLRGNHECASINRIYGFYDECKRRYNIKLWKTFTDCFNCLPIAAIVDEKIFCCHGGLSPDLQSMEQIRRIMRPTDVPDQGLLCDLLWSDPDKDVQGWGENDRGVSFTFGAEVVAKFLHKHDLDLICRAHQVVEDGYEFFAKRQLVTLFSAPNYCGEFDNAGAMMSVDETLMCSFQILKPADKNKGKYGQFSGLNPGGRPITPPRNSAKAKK
NadD inh = inhibitors of S. aureus NadD, primary screen, biochemical, colorimetric, uHTS; purified NadD enzyme, colorimetric absorbance read-out; 360,000 compounds, 0.78% hits; Nicotinate-nucleotide adenylyltransferase NadD (Staphylococcus aureus N315); AID 602399, 2012; inhibition, % at 20 µM; in the data active = inhibition above about 26%
NadD inh conf = inhibitors of S. aureus NadD, confirmation, biochemical, colorimetric, single concentration; shares compounds with NadD inh; 2,000 compounds, 13% hits; AID 624309, 2012; purified S. aureus NadD, colorimetric enzyme assay; inhibition, % at 20 µM; in the data active = inhibition mostly above about 42%, no sharp cut-off; inactive = mostly below about 42%
Starred values were filed as active, the others as inactive; i = inactive; ? = inconclusive; nt = not tested or not shown; + = active, no number. An excerpt weighted towards active compounds, which were near 3.1% of everything screened.

SMILES	core dimer inh	Myeloid diff MLP	Fh CTSL1 inh	PP5 inh	PP1 inh	NadD inh	NadD inh conf
O=C(/C=C/c1ccco1)NC(=S)Nc1ccc(O)c(-c2nc3ccccc3s2)c1	25	i	5	2	8	47*	0
CCOC(=O)C1CCCN(C(=O)/C(=C/c2ccco2)NC(=O)c2ccccc2)C1 (stereo not drawn)	6	i	-3	-2	3	7	nt
O=C(O)c1ccc2nc(-c3ccco3)c(-c3ccco3)nc2c1	nt	i	nt	nt	nt	3	nt
CN1CCC(N(C)C(=O)c2cc(-c3ccc(F)cc3)nc3ccccc23)CC1	nt	i	nt	nt	nt	-4	nt
Cc1cccc(-n2nc(C(=O)Nc3ccccc3)n3c(=O)cc(-c4ccccc4)nc23)c1	5	nt	-3	2	0	30*	-9
O=C(C[C@H]1C[C@H](C(=O)N2CCCCC2)[C@@]2(CCc3ccccc3)c3[nH]c4cc(-c5ccco5)ccc4c3CCN2C1=O)NCCC1=CCCCC1	nt	i	nt	nt	nt	56*	13
Cc1cc(N2CCN(c3nc(-c4ccc([N+](=O)[O-])cc4)cs3)CC2)c2ccccc2n1	14	i	-4	-1	7	28*	-13
Cc1cc(OCc2cc(C(=O)NC(C)c3c(C)nn(C)c3C)no2)cc(C)c1Cl (stereo not drawn)	1	i	-12	3	-1	-11	nt
CC(=O)Nc1ccc(S(=O)(=O)/N=C2\SCCN2S(=O)(=O)c2ccc(NC(C)=O)cc2)cc1	-1	i	-8	1	-3	58*	48
Cc1ccc(S(=O)(=O)Nc2ccc(S(=O)(=O)Nc3nccs3)cc2)c([N+](=O)[O-])c1	7	i	-2	4	2	-5	nt
O=C(Nc1ncc(Cc2ccccc2Cl)s1)c1ccc(-c2cccc([N+](=O)[O-])c2)o1	11	i	3	0	-3	36*	3
CCCCn1c(-c2ccc(Cl)c(Cl)c2)nc2cc3[nH]c(=O)c(C(C)C)nc3cc21	21	i	4	4	16*	38*	16
Cc1ccc(S(=O)(=O)Nc2cccc(-c3ccc(N4CCCCCC4)nn3)c2)cc1C	12	?	0	4	17*	42*	36
Cc1cc2cc(CNC(=S)Nc3ccc(OC(F)(F)F)cc3)ccc2[nH]1	-10	i	2	7	-1	32*	-1
COc1ccc(C)cc1Nc1nc(-c2c[nH]c3ccccc23)cs1	12	+	5	3	5	39*	36
CCCCCCn1c(=O)n2n(c1=O)C[C@]1(OC(=O)NC3CC3)CN(S(=O)(=O)c3ccc(C)cc3)C[C@]1(O)C2	nt	i	nt	nt	nt	-5	nt
CC(C)C[C@H]1CN([C@@H](Cc2ccc(O)cc2)CN2CCC[C@@H]2CN2C(=O)C(=O)NC[C@@H]2Cc2ccccc2)C(=O)C(=O)N1CC1CCCCC1	nt	i	nt	nt	nt	31*	37
Cc1ccc2nc(/C(C#N)=C\c3ccc(Oc4ccc(C(F)(F)F)cc4[N+](=O)[O-])cc3)[nH]c2c1	40	i	1	4	3	33*	4
CCC(=O)N1C(=O)CCN(C(C)=O)c2ccccc21	-5	i	0	3	-2	36*	9
COc1ccc(-c2cc(C(=O)NCc3cccc(Cl)c3)[nH]n2)c(C)c1	nt	i	nt	nt	nt	-3	nt
Cc1ccc(O)c(NC(=O)c2cc(-c3cccs3)on2)c1	17	?	4	-1	1	5	nt
CC(C)(CNC(=O)C1CCN(S(=O)(=O)c2cc([N+](=O)[O-])ccc2Cl)CC1)N1CCOCC1	nt	i	nt	nt	nt	-3	nt
O=C(NCC(F)(F)F)c1ccc(S(=O)(=O)Nc2ccccc2N2CCCC2)cc1	nt	i	nt	nt	nt	40*	11
O=S1(=O)CCOC[C@H](CC2CCCCC2)N1Cc1ccccc1Br	-1	i	3	0	4	-2	nt
CCc1nnc(NC(=O)c2cc(-c3ccco3)nc3ccccc23)s1	73*	i	5	0	8	81*	44
SMILES	core dimer inh	Myeloid diff MLP	Fh CTSL1 inh	PP5 inh	PP1 inh	NadD inh	NadD inh conf
O=C(Nc1ccc(-c2csc(Nc3ccc(Cl)cc3)n2)cc1)c1cc([N+](=O)[O-])cc(C(F)(F)F)c1	24	i	-3	2	-3	43*	8
Cc1ccc2[nH]c(=O)c(C3C(C#N)=C(N)Oc4c3ccc3cccnc43)cc2c1 (stereo not drawn)	9	i	4	3	14	45*	21
O=C(CNC(=O)c1ccc(Cl)cc1)OCC(=O)c1ccccc1	-4	i	-14	2	0	1	nt
S=c1[nH]nc(COc2ccc(Cl)cc2)n1C1CCCCC1	3	i	1	-1	1	35*	33
O=S(=O)(Nc1cccc(-c2ccc(N3CCCCCC3)nn2)c1)c1ccc(C(F)(F)F)cc1	21	i	6	3	17*	36*	23
Cc1cnc(C(=O)OCC(=O)Nc2cccc(S(=O)(=O)N3CCOCC3)c2)cn1	nt	i	nt	nt	nt	0	nt
O=C(NC1CCCCC1)C(C1CC1)n1c(=O)c(-c2ccccc2)nc2ccccc21 (stereo not drawn)	nt	i	nt	nt	nt	nt	nt
Cc1cccc(C)c1-n1nnnc1C1(C)CCC(=O)N1Cc1cccs1 (stereo not drawn)	nt	i	nt	nt	nt	-4	nt
CC(C)n1ncc2c(C(=O)NCc3cccnc3)cc(C3CC3)nc21	nt	i	nt	nt	nt	-5	nt
COc1ccc(NC(=S)NC(=O)/C=C/c2ccco2)cc1	6	i	-1	3	2	-2	nt
C1=NN(c2ccccc2)C=NN1c1ccccc1	nt	i	nt	nt	nt	4	nt

Screens (PubChem BioAssay)
